Data reported in ChEMBL document CHEMBL4118065, “Design, synthesis and antimycobacterial activity of novel imidazo[1,2-a]pyridine-3-carboxamide derivatives” (Eur J Med Chem, 2017).
In brackets after ≈: the same amount, converted by molar mass.

Tests used:
[1] = tested on: Mycobacterium tuberculosis; test: Antimycobacterial activity against isoniazid/rifampicin-resistant Mycobacterium tuberculosis MTB11168 after 7 days by microplate Alamar blue assay; format: functional; details: MTB11168, 168 h
Summary of the method: (§1)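 MABA against replicating M. tuberculosis. Cells grown to late log phase (70–100 Klett units) in 7H9 broth with 0.2% glycerol, 0.05% Tween 80 and 10% ADC. They were washed in PBS, filtered (8 µm) and frozen. Twofold compound dilutions received 2×10^5 CFU per well at 37 °C. Tween 80 and Alamar blue were added on day 7, then 16–24 h more. Fluorescence read at 530/590 nm. MIC = lowest concentration giving ≥90% fluorescence reduction versus bacterium-only controls.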

[2] = tested on: Mycobacterium tuberculosis; test: Antimycobacterial activity against isoniazid/rifampicin-resistant Mycobacterium tuberculosis MTB9160 after 7 days by microplate Alamar blue assay; format: functional; details: MTB9160, 168 h; summary of the method: as §1

Structure (SMILES) | MIC90 [1] [µM] | MIC90 [2] [µM]
Cc1ccc2nc(C)c(C(=O)NCCOc3ccc(Br)cc3)n2c1 | < 0.041 | 0.2 (≈ 0.0777 µg/mL)
COc1ccc(NCCNC(=O)c2c(C)nc3ccc(C)cn23)cc1 | 1.47 (≈ 0.497 µg/mL) | 2.64 (≈ 0.893 µg/mL)
NNC(=O)c1ccncc1 [ISONIAZID] | > 291 | > 291
Cc1ccc2nc(C)c(C(=O)NCCNc3ccc(C(C)(C)C)cc3)n2c1 | 1.37 (≈ 0.499 µg/mL) | 0.57 (≈ 0.208 µg/mL)
CO[C@H]1/C=C/O[C@@]2(C)Oc3c(C)c(O)c4c(O)c(c(/C=N/N5CCN(C)CC5)c(O)c4c3C2=O)NC(=O)/C(C)=C\C=C\[C@H](C)[C@H](O)[C@@H](C)[C@@H](O)[C@@H](C)[C@H](OC(C)=O)[C@@H]1C [RIFAMPIN] | > 57 | > 57
